Reference: ChEMBL document CHEMBL3632581, “Dimers of Melampomagnolide B Exhibit Potent Anticancer Activity against Hematological and Solid Tumor Cells” (J Med Chem, 2015)

Assays:
OVCAR-8 = assay: Cytotoxicity against human OVCAR8 cells after 48 hrs by SRB assay; assay type: functional; settings: OVCAR-8, 48 h; for CC50: read-out: LC50 (the source's name)
Outline: (§1)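 NCI-60 five-dose screen at 10−8 to 10−4 M. Cells were plated at 5,000–40,000/well in RPMI 1640 with 5% FBS and 2 mM L-glutamine, then preincubated 24 h, and time-zero plates were TCA-fixed. Compound was added from DMSO stocks and exposed 48 h at 37 °C. Cells were TCA-fixed, SRB-stained, and read at 515 nm. LC50 is the concentration halving the cell population through cell death.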

Malme-3M = assay: Cytotoxicity against human MALME-3M cells after 48 hrs by SRB assay; assay type: functional; settings: for CC50: read-out: LC50 (the source's name); outline: as §1
OVCAR-4 = assay: Cytotoxicity against human OVCAR4 cells after 48 hrs by SRB assay; assay type: functional; settings: OVCAR-4, 48 h; for CC50: read-out: LC50 (the source's name); outline: as §1
RXF 393 = assay: Cytotoxicity against human RXF393 cells after 48 hrs by SRB assay; assay type: functional; settings: RXF 393, 48 h; for CC50: read-out: LC50 (the source's name); outline: as §1
MDA-MB-468 = assay: Cytotoxicity against human MDA-MB-468 cells after 48 hrs by SRB assay; assay type: functional; settings: MDA-MB-468, 48 h; outline: as §1
SF-295 = assay: Cytotoxicity against human SF295 cells after 48 hrs by SRB assay; assay type: functional; settings: SF-295, 48 h; for CC50: read-out: LC50 (the source's name); outline: as §1
SK-MEL-5 = assay: Cytotoxicity against human SK-MEL-5 cells after 48 hrs by SRB assay; assay type: functional; settings: SK-MEL-5, 48 h; for CC50: read-out: LC50 (the source's name); outline: as §1
SK-OV-3 = assay: Cytotoxicity against human SKOV3 cells after 48 hrs by SRB assay; assay type: functional; settings: SK-OV-3, 48 h; for CC50: read-out: LC50 (the source's name); outline: as §1
PC-3 = assay: Cytotoxicity against human PC3 cells after 48 hrs by SRB assay; assay type: functional; settings: PC-3, 48 h; outline: as §1
[1] = Cytotoxicity against hematopoietic progenitor cells isolated from human umbilical cord blood by annexin V staining-based flow cytometric analysis; assay type: cell-based
Outline: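 Cord-blood mononuclear cells from Ficoll-Paque were plated in serum-free medium, with drug from a DMSO stock (≤0.5% DMSO final). Cells were stained for CD34, CD45 and annexin V. The non-apoptotic fraction (annexin V-negative within the CD34+CD45dim compartment) was normalized to vehicle, and EC50 was fitted where possible. Triplicate.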

SK-MEL-2 = assay: Cytotoxicity against human SK-MEL-2 cells after 48 hrs by SRB assay; assay type: functional; settings: SK-MEL-2, 48 h; for CC50: read-out: LC50 (the source's name); outline: as §1
HCT-116 = assay: Cytotoxicity against human HCT116 cells after 48 hrs by SRB assay; assay type: functional; settings: HCT-116, 48 h; for CC50: read-out: LC50 (the source's name); outline: as §1
[2] = Antileukemic activity against human AML05 cells after 24 hrs by annexin V/7-AAD staining-based flow cytometric analysis; assay type: functional, cell-based
Outline: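 Primary AML specimens from consenting donors, isolated by Ficoll-Paque gradient and sometimes cryopreserved. Cells were held 1 h in serum-free IMDM with 20% BIT 9500, LDL and β-mercaptoethanol before drug (DMSO stock diluted in PBS, ≤0.5% DMSO final). Exposure was 24 h over 0.5-10 μM. Annexin V/7-AAD double-negative cells, normalized to vehicle, gave the EC50. Run in triplicate.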

786-0 = assay: Cytotoxicity against human 786-0 cells after 48 hrs by SRB assay; assay type: functional; settings: 786-0, 48 h; for CC50: read-out: LC50 (the source's name); outline: as §1
[3] = Cytotoxicity against human NCI-ADR-RES cells after 48 hrs by SRB assay; assay type: functional; settings: for CC50: read-out: LC50 (the source's name); outline: as §1
RPMI-8226 = assay: Cytotoxicity against human RPMI8226 cells after 48 hrs by SRB assay; assay type: functional; settings: RPMI-8226, 48 h; for CC50: read-out: LC50 (the source's name); outline: as §1
SK-MEL-28 = assay: Cytotoxicity against human SK-MEL-28 cells after 48 hrs by SRB assay; assay type: functional; settings: SK-MEL-28, 48 h; for CC50: read-out: LC50 (the source's name); outline: as §1
M14 = assay: Cytotoxicity against human M14 cells after 48 hrs by SRB assay; assay type: functional; settings: M14, 48 h; for CC50: read-out: LC50 (the source's name); outline: as §1
TK-10 = assay: Cytotoxicity against human TK10 cells after 48 hrs by SRB assay; assay type: functional; settings: TK-10, 48 h; for CC50: read-out: LC50 (the source's name)
Outline: (§2)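 NCI-60 screen: cells grown in RPMI 1640 with 5% FBS and 2 mM L-glutamine, plated at 5,000–40,000 cells/well by doubling time, and preincubated 24 h at 37 °C before drug. Drug was diluted from DMSO stock and given at five concentrations, 10−4 to 10−8 M, for 48 h. Cells fixed with cold TCA, SRB stained, OD read at 515 nm against time-zero and vehicle plates. LC50 taken as the concentration that halves cell population through cell death.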

[4] = Potency index, ratio of parthenolide EC50 to compound EC50 for human M9-ENL1 cells; assay type: functional
ACHN = assay: Cytotoxicity against human ACHN cells after 48 hrs by SRB assay; assay type: functional; settings: for CC50: read-out: LC50 (the source's name); outline: as §1
K562 = assay: Cytotoxicity against human K562 cells after 48 hrs by SRB assay; assay type: functional; settings: K562, 48 h; for CC50: read-out: LC50 (the source's name); outline: as §1
NCI-H460 = assay: Cytotoxicity against human NCI-H460 cells after 48 hrs by SRB assay; assay type: functional; settings: NCI-H460, 48 h; for CC50: read-out: LC50 (the source's name); outline: as §1
UACC-257 = assay: Cytotoxicity against human UACC257 cells after 48 hrs by SRB assay; assay type: functional; settings: UACC-257, 48 h; for CC50: read-out: LC50 (the source's name); outline: as §2
MCF7 = assay: Cytotoxicity against human MCF7 cells after 48 hrs by SRB assay; assay type: functional; settings: MCF7, 48 h; for CC50: read-out: LC50 (the source's name)
Outline: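 NCI-60 screen: cells in RPMI 1640 with 5% FBS and 2 mM L-glutamine, preincubated 24 h at 37 °C. Compound was then added for 48 h at five concentrations (10−4 to 10−8 M). Cells were fixed with cold TCA and stained with 0.4% SRB in 1% acetic acid, and OD read at 515 nm. GI50 is the concentration halving net protein increase versus control.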

OVCAR-5 = assay: Cytotoxicity against human OVCAR5 cells after 48 hrs by SRB assay; assay type: functional; settings: OVCAR-5, 48 h; for CC50: read-out: LC50 (the source's name); outline: as §1
NCI-H23 = assay: Cytotoxicity against human NCI-H23 cells after 48 hrs by SRB assay; assay type: functional; settings: NCI-H23, 48 h; for CC50: read-out: LC50 (the source's name); outline: as §1
[5] = Antileukemic activity against human M9-ENL1 cells after 24 hrs by annexin V/7-AAD staining-based flow cytometric analysis; assay type: functional, cell-based
Outline: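 M9-ENL1 cells in alpha-MEM with 5% human plasma, 20% FBS, SCF, IL-3, IL-7 and FLT3. Drug came from a DMSO stock diluted in PBS (≤0.5% DMSO final), for 24 h over 0.5-10 μM. Cells negative for both annexin V and 7-AAD were taken as non-apoptotic and normalized to vehicle. EC50 read from dose-response curves, triplicate.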

A549 = assay: Cytotoxicity against human A549 cells after 48 hrs by SRB assay; assay type: functional; settings: A549, 48 h; for CC50: read-out: LC50 (the source's name); outline: as §1

C=C1C(=O)O[C@H]2[C@H]1CC/C(COC(=O)NCCCCCNC(=O)OC/C1=C/CC[C@@]3(C)O[C@H]3[C@H]3OC(=O)C(=C)[C@@H]3CC1)=C\CC[C@@]1(C)O[C@@H]21
GI50 (OVCAR-8): 3.27 µM | CC50 (OVCAR-8): 61 µM | GI50 (Malme-3M): 2.06 µM | CC50 (Malme-3M): 27.3 µM | GI50 (OVCAR-4): 2.72 µM | CC50 (OVCAR-4): 41.9 µM | GI50 (RXF 393): 0.85 µM | CC50 (RXF 393): 6.35 µM | GI50 (MDA-MB-468): 1.06 µM | LC50 (MDA-MB-468): 24.7 µM | GI50 (SF-295): 11.1 µM | CC50 (SF-295): 65.2 µM | GI50 (SK-MEL-5): 3.19 µM | CC50 (SK-MEL-5): 37 µM | GI50 (SK-OV-3): 5.99 µM | CC50 (SK-OV-3): 49.9 µM | GI50 (PC-3): 3.79 µM | LC50 (concentration killing half the cell population) (PC-3): 49.4 µM | EC50 [1]: > 10 µM | GI50 (SK-MEL-2): 2.01 µM | CC50 (SK-MEL-2): 7.81 µM | GI50 (HCT-116): 0.54 µM | CC50 (HCT-116): 4.56 µM | EC50 [2]: 1.6 µM | GI50 (786-0): 1.57 µM | CC50 (786-0): 6.39 µM | GI50 [3]: 70 µM | CC50 [3]: > 100 µM | GI50 (RPMI-8226): 0.78 µM | CC50 (RPMI-8226): > 100 µM | GI50 (SK-MEL-28): 1.58 µM | CC50 (SK-MEL-28): 12.6 µM | GI50 (M14): 1.71 µM | CC50 (M14): 8.2 µM | GI50 (TK-10): 1.82 µM | CC50 (TK-10): 11.8 µM | Ratio EC50 [4]: 2 | GI50 (ACHN): 3.05 µM | CC50 (ACHN): 35.4 µM | GI50 (K562): 0.56 µM | CC50 (K562): > 100 µM | GI50 (NCI-H460): 4.34 µM | CC50 (NCI-H460): 50.7 µM | GI50 (UACC-257): 2.07 µM | CC50 (UACC-257): 42.4 µM | GI50 (MCF7): 0.39 µM | CC50 (MCF7): 6.2 µM | GI50 (OVCAR-5): 1.67 µM | CC50 (OVCAR-5): 7.47 µM | GI50 (NCI-H23): 2.66 µM | CC50 (NCI-H23): 45.5 µM | EC50 [5]: 0.57 µM | GI50 (A549): 14.9 µM | CC50 (A549): 71.7 µM

C=C1C(=O)O[C@H]2[C@H]1CC/C(COC(=O)NCCCCCCCCNC(=O)OC/C1=C/CC[C@@]3(C)O[C@H]3[C@H]3OC(=O)C(=C)[C@@H]3CC1)=C\CC[C@@]1(C)O[C@@H]21
GI50 (OVCAR-8): 0.32 µM | CC50 (OVCAR-8): 6.77 µM | GI50 (Malme-3M): 0.19 µM | CC50 (Malme-3M): 0.92 µM | GI50 (OVCAR-4): 0.52 µM | CC50 (OVCAR-4): 4.63 µM | GI50 (RXF 393): 0.16 µM | CC50 (RXF 393): 0.64 µM | GI50 (MDA-MB-468): 0.19 µM | LC50 (MDA-MB-468): 1.5 µM | GI50 (SF-295): 1.95 µM | CC50 (SF-295): 16.2 µM | GI50 (SK-MEL-5): 1.21 µM | CC50 (SK-MEL-5): 5.53 µM | GI50 (SK-OV-3): 3.64 µM | CC50 (SK-OV-3): 35.1 µM | GI50 (PC-3): 0.38 µM | LC50 (concentration killing half the cell population) (PC-3): 5.2 µM | EC50 [1]: > 10 µM | GI50 (SK-MEL-2): 0.6 µM | CC50 (SK-MEL-2): 17 µM | GI50 (HCT-116): 0.19 µM | CC50 (HCT-116): 0.83 µM | EC50 [2]: 2.3 µM | GI50 (786-0): 0.24 µM | CC50 (786-0): 2.93 µM | GI50 [3]: 3.91 µM | CC50 [3]: 82 µM | GI50 (RPMI-8226): 0.25 µM | CC50 (RPMI-8226): > 100 µM | GI50 (SK-MEL-28): 0.2 µM | CC50 (SK-MEL-28): 2.12 µM | GI50 (M14): 0.27 µM | CC50 (M14): 4.53 µM | GI50 (TK-10): 0.28 µM | CC50 (TK-10): 2.95 µM | Ratio EC50 [4]: 2 | GI50 (ACHN): 0.25 µM | CC50 (ACHN): 2.85 µM | GI50 (K562): 0.34 µM | CC50 (K562): > 100 µM | GI50 (NCI-H460): 1.75 µM | CC50 (NCI-H460): 9.02 µM | GI50 (UACC-257): 0.84 µM | CC50 (UACC-257): 8.51 µM | GI50 (MCF7): 0.22 µM | CC50 (MCF7): 4.3 µM | GI50 (OVCAR-5): 0.26 µM | CC50 (OVCAR-5): 4.04 µM | GI50 (NCI-H23): 0.48 µM | CC50 (NCI-H23): 4.86 µM | EC50 [5]: 2 µM | GI50 (A549): 1.7 µM | CC50 (A549): 7.26 µM
